As a reminder, the fraction unbound is the share of the substance not bound to proteins or other matrix. Low readings indicate extensive binding, high ones weak binding. A word on the Kp: it is the ratio of the level in a tissue or fluid to that in plasma or blood. The CLint scaled is the capacity of the preparation to metabolise the compound, expressed as a volume cleared per time. A low value points to slow turnover.

8 compounds from ChEMBL document CHEMBL4477243, “Discovery and SAR of a novel series of potent, CNS penetrant M4 PAMs based on a non-enolizable ketone core: Challenges in disposition” (Bioorg Med Chem Lett, 2016) can be followed below.

The source made the active and inactive calls. The calls are words filed in the database; no cut-off is given here. A value given as a limit tells only on which side of the number the result lay.

The target in data set [1] is T1, Muscarinic acetylcholine receptor M4 (Homo sapiens, UniProt P08173).
T1 sequence (P08173 whole entry): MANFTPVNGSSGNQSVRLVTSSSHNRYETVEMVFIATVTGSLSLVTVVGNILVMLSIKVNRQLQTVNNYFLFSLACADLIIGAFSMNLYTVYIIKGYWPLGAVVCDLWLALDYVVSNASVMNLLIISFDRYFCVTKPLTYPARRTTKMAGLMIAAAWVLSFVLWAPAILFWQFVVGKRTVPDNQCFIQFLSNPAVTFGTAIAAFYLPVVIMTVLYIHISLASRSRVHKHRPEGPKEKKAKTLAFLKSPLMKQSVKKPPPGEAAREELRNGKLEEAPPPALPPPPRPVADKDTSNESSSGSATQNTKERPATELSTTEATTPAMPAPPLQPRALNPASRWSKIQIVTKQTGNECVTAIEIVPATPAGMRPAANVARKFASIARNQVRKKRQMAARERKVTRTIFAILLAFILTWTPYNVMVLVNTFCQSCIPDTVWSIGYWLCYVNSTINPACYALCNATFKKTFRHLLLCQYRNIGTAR
Nature of the data set: Positive allosteric modulation activity at human M4 receptor expressed in CHO cells co-expressing Gqi5 protein assessed as potentiation of EC20 acetyl choline-induced response by calcium mobilization assay. It counts as functional, cell-based. In a few lines: (§1)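 Calcium mobilization in CHO cells stably co-expressing human or rat M4 with the chimeric Gqi5 protein. Test compound given with a fixed EC20 concentration of acetylcholine. Potency reported as EC50; efficacy as % of the acetylcholine maximum. Means of three independent experiments, each in triplicate.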
(Calcium flux is commonly read through the fluorescence of an indicator in the cells.)

A short description of data set [2]: Fraction unbound in human plasma. It counts as ADME, cell-free. A digest of the protocol: (§2)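 Plasma protein binding, reported as fraction unbound in rat and human plasma. Single experiment (n=1) run in triplicate.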
Data set [3] can be described thus: Drug metabolism in cryopreserved human hepatocytes assessed as secondary alcohol 18 formation. The format is ADME, cell-based, Hepatocyte.
For data set [4], the target named is T2, Muscarinic acetylcholine receptor M4 (Rattus norvegicus) (UniProt P08485).
T2 sequence (whole entry): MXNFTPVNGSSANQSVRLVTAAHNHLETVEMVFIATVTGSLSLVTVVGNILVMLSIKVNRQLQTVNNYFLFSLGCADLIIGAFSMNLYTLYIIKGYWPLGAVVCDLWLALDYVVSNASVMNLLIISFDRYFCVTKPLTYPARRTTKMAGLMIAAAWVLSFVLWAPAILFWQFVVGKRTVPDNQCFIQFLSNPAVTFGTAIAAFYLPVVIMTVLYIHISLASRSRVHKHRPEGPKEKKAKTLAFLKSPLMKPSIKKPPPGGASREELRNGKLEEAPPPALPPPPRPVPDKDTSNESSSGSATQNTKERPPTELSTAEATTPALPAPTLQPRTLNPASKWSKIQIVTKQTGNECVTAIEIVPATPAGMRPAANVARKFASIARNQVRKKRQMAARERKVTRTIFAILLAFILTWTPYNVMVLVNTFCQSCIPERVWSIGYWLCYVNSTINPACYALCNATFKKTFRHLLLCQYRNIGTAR
Kind of data set: Positive allosteric modulation activity at rat M4 receptor expressed in CHO cells co-expressing Gqi5 protein assessed as potentiation of EC20 acetyl choline-induced response by calcium mobilization assay relative to acetylcholine. The format is functional, cell-based. A digest of the protocol: as §1

Data set [5] in a line: Drug metabolism in cryopreserved rat hepatocytes assessed as secondary alcohol 18 formation. The format is ADME, cell-based, Hepatocyte.
A short description of data set [6]: Fraction unbound in rat plasma. It counts as ADME, cell-free. A digest of the protocol: as §2
Data set [7] addresses T3, Muscarinic acetylcholine receptor M4 (Homo sapiens) (UniProt P08173).
T3 sequence (whole entry): T1 sequence (P08173 whole entry)
Kind of data set: Positive allosteric modulation activity at human M4 receptor expressed in CHO cells co-expressing Gqi5 protein assessed as potentiation of EC20 acetyl choline-induced response by calcium mobilization assay relative to acetylcholine. The format is functional, cell-based. A digest of the protocol:
as §1

Data set [8] concerns the target T4, Muscarinic acetylcholine receptor M4 (Rattus norvegicus, UniProt P08485).
T4 sequence (P08485 whole entry): T2 sequence (whole entry)
Nature of the data set: Positive allosteric modulation activity at rat M4 receptor expressed in CHO cells co-expressing Gqi5 protein assessed as potentiation of EC20 acetyl choline-induced response by calcium mobilization assay. The format is functional, cell-based. In a few lines:
as §1

Another data set relates to Cytochrome P450. Nature of the data set: Inhibition of Cytochrome P450 (unknown origin). As to conditions: human. The format is ADME, protein assay.
Data set [9] is described as follows: Ratio of drug level in Sprague-Dawley rat brain to plasma at 0.2 to 0.25 mg/kg, iv administered as cassette dose measured 0.25 hrs post dose. It counts as ADME, organism-based. As to conditions: brain and plasma. A digest of the protocol:
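Male Sprague-Dawley rats (n=1) received an IV cassette dose of 0.20-0.25 mg/kg. Brain and plasma sampled 0.25 hr post-administration. Total brain:plasma partition coefficient (Kp) measured; unbound coefficient (Kp,uu) calculated.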

A further data set concerns the target T5, Cytochrome P450 1A2 (Homo sapiens, UniProt P05177).
T5 sequence (P05177 whole entry): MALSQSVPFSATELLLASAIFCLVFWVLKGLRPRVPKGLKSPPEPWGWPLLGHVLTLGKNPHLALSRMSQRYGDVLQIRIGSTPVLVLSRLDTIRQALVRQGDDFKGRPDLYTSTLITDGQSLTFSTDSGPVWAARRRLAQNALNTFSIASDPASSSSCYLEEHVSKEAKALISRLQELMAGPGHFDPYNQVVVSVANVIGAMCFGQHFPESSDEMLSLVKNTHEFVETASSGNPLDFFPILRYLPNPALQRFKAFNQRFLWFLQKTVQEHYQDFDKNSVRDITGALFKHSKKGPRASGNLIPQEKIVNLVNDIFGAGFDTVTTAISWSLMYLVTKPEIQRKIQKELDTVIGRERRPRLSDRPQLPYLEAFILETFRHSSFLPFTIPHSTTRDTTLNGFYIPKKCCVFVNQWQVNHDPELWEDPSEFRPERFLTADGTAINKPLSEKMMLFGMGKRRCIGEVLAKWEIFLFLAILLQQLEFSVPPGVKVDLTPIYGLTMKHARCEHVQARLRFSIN
Kind of data set: Inhibition of CYP1A2 (unknown origin). It counts as ADME.

Data set [10] is described as follows: Selectivity ratio of EC50 for rat M4 receptor expressed in CHO cells co-expressing Gqi5 protein to EC50 for human M4 receptor expressed in CHO cells co-expressing Gqi5 protein. The format is cell-based.
Data set [11] in a line: Drug level in cryopreserved rat hepatocytes treated with (3-amino-4,6-dimethylthieno[2,3-b]pyridin-2-yl)(pyridin-4-yl)methanone assessed as compound formation. It counts as ADME, cell-based, Hepatocyte.
Data set [12] in a line: Drug level in cryopreserved human hepatocytes treated with (3-amino-4,6-dimethylthieno[2,3-b]pyridin-2-yl)(pyridin-4-yl)methanone assessed as compound formation. It counts as ADME, cell-based, Hepatocyte.
Data set [13] can be described thus: Intrinsic clearance in human microsomes. It counts as ADME, Microsome. A digest of the protocol:
(§3)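 Hepatic microsomal intrinsic clearance, from which predicted hepatic clearance was derived. Single experiment (n=1) run in triplicate.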

The target of data set [14] is T6, Muscarinic acetylcholine receptor M5 (Homo sapiens) (UniProt P08912).
T6 sequence (whole entry): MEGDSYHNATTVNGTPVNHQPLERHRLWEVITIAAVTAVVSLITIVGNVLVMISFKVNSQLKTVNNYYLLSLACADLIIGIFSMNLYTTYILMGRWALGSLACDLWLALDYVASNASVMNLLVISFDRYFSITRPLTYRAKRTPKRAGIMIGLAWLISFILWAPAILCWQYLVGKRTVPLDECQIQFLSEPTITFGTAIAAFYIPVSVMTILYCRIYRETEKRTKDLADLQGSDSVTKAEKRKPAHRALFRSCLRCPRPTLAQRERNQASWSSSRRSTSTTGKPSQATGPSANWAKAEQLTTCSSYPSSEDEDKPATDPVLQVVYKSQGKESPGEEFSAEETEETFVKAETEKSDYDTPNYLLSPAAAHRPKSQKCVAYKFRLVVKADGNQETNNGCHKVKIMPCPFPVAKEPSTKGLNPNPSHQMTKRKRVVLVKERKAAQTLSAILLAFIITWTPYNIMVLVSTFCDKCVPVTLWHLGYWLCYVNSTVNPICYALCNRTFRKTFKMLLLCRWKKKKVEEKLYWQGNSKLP
Nature of the data set: Positive allosteric modulation activity at human M5 receptor.

Data set [15] in a line: Intrinsic clearance in rat microsomes. It counts as ADME, Microsome. In a few lines: as §3

Consider `Cc1cc(C)c2c(N)c(C(=O)c3ccncc3)sc2n1`, for which the EC50 was 589 nM in [1] (read-out: EC50) and 2240 nM in data set [8] (read-out: EC50). For the same compound, the fraction unbound in data set [2] and in data set [6] was 0.005 to 0.18 each time. The Drug metabolism result in [3] and in [5] was “Metabolite_Detected” in each case. The %max in data set [4] turned out to be 64%; in data set [7], 71%. Also, the “inhibition (INH)” value in the data set on Cytochrome P450 was “Not Active”; against Cytochrome P450 1A2, “Active”. In addition, the Kp at 0.25 h in data set [9] lay within 0.83 to 6.95. In [10], the Ratio EC50 lay within 4 to 7.

Consider `Cc1cc(C)c2c(N)c(C(=O)c3ccc(F)cc3F)sc2n1`, for which the EC50 in data set [1] (read-out: EC50) turned out to be 562 nM; in data set [8] (read-out: EC50), 3980 nM. For the same compound, the fraction unbound in data set [2] and in [6] was 0.005 to 0.18 throughout. In addition, the %max came out at 35% in data set [4] and 39% in [7]. In addition, the results for the “inhibition (INH)” value in the data set with Cytochrome P450 and against Cytochrome P450 1A2 were “Not Active” and “Active”, respectively. Also, the Kp at 0.25 h in data set [9] is 0.83 to 6.95. In addition, the Ratio EC50 in [10] is 4 to 7.

Regarding `Cc1cc(C)c2c(N)c(C(O)c3ccncc3)sc2n1` (centres undefined), the EC50 in data set [1] (read-out: EC50) and in [8] (read-out: EC50) was more than 10000 nM each time. Further, the Drug metabolism result in data set [11] and in [12] was “Metabolite_Detected” in each case.

For the compound `Cc1nc2sc(C(=O)c3ccccc3)c(N)c2c(C)c1C`, the EC50 in data set [1] (read-out: EC50) is 120 to 138 nM; in data set [1] (read-out: pEC50 (converted)), 138 nM; in data set [8] (read-out: EC50), 76 to 145 nM; in data set [8] (read-out: pEC50 (converted)), 145 nM. In addition, the fraction unbound in data set [2] was 0.007; in data set [6], 0.008. Moreover, the values for the CLint scaled in [13] and in data set [15] were 429 mL/min/kg and 2070 mL/min/kg, respectively. The result in [14] was inactive. The values for the %max in data set [4] and in data set [7] were 71 to 80.5% and 76 to 76.8%, respectively.

For the compound `Nc1c(C(=O)c2ccncc2)sc2nc(O)c3c(c12)CCCC3`, the figures for the EC50 in data set [1] (read-out: EC50), in data set [1] (read-out: pEC50 (converted)) and in [8] (read-out: EC50) were 37 nM, 75.9 nM and 182 nM, respectively. In addition, the fraction unbound in [2] and in data set [6] was 0.005 to 0.18 throughout. Further, the figures for the %max in data set [4] and in [7] were 52.7% and 63.8%, respectively. Further, the “inhibition (INH)” value with Cytochrome P450 is recorded as “Not Active”; against Cytochrome P450 1A2, “Active”. The Kp at 0.25 h in data set [9] fell in the range of 0.83 to 6.95.

For the compound `Cc1cc(C)c2c(N)c(C(=O)c3ccc(O)cc3)sc2n1`, the figures for the EC50 in [1] (read-out: EC50) and in data set [8] (read-out: EC50) were 355 nM and 380 nM, respectively. For the same compound, the fraction unbound in [2] and in [6] was 0.005 to 0.18 in each case. The %max came to 73% in data set [4] and 70% in [7]. Besides, the “inhibition (INH)” value in the data set on Cytochrome P450 is given as “Not Active”; at Cytochrome P450 1A2, “Active”. For the same compound, the Kp at 0.25 h in data set [9] was 0.83 to 6.95.

Take `COc1ccc(C(=O)c2sc3nnc(C)c(C)c3c2N)cc1`: the EC50 in [1] (read-out: EC50) was 646 nM; in data set [8] (read-out: EC50), 1450 nM. Further, the fraction unbound in data set [2] and in data set [6] was 0.005 to 0.18 throughout. The %max in data set [4] worked out at 70%; in [7] it was 63%. The results for the “inhibition (INH)” value in the data set on Cytochrome P450 and at Cytochrome P450 1A2 were “Not Active” and “Active”, respectively. Besides, in data set [9], the Kp at 0.25 h lay in the range of 0.83 to 6.95.

`Cc1nnc2sc(C(=O)c3ccc(F)cc3F)c(N)c2c1C`: the EC50 in data set [1] (read-out: EC50) stood at 331 nM; in data set [8] (read-out: EC50), 380 nM. Further, the fraction unbound in [2] and in [6] was 0.005 to 0.18 in each case. Besides, the %max in data set [4] is 66%; in [7] it was 55%. The “inhibition (INH)” value in the data set with Cytochrome P450 was “Not Active”; on Cytochrome P450 1A2, “Active”. In addition, in [9], the Kp at 0.25 h is 0.83 to 6.95.
